The text below walks through data of ChEMBL document CHEMBL4321816, “Identification of 2,6-Disubstituted 3H-Imidazo[4,5-b]pyridines as Therapeutic Agents for Dysferlinopathies through Phenotypic Screening on Patient-Derived Induced Pluripotent Stem Cells” (J Med Chem, 2019).

Values after ≈ are worked out from the molar mass of the structure shown. Active and inactive are the calls of the source. No cut-off for these calls is given here. Where only a bound is given, the exact number is not on record here.

Data set [1] is described as follows: (§1) Anti-dysferlinopathy activity in human dermal myocytes derived from dysferlinopathy patient dermal fibroblast iPSC harboring dysferlin c.2997 G > T (p. W999C)/c.1958G deletion mutant assessed as increase in dysferlin expression incubated for 24 hrs by immunostaining assay. It is filed as functional. In outline: (§2)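 iPSCs from a dysferlinopathy patient's dermal fibroblasts carrying a stably transfected Tet-MyoD1 vector. Differentiated to myocytes by doxycycline (1 µg/mL) MyoD induction, then treated on day 7 for 24 h at 0.003–10 µM (0.1% DMSO final). Fixed, immunostained for dysferlin and MHC, and imaged. Read-out: 488 nm intensity in the dysferlin/MHC double-positive area. EC150 is the concentration giving 50% increase over median DMSO wells, from a 4-parameter logistic fit.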

The species entered for a further data set is Sus scrofa. Description: Competitive inhibition of porcine tubulin alpha/beta at 10 to 100 uM preincubated 30 mins followed by addition of N-(2-(3-(But-3-yn-1-yl)-3H-diazirin-3-yl)ethyl)-5-(2-(phenoxymethyl)-3H-imidazo[4,5-b]pyridin-6-yl)thiophene-3-carboxamide and measured after 15 mins by SDS-PAGE based fluorescence assay. In a few lines: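 Porcine brain tubulin at 25 µg/mL in HEPES isotonic buffer (pH 7.4) pre-incubated 30 min at room temperature with DMSO or compound (1–10 mM DMSO stocks). […] Labeled tubulin was tagged with TAMRA-azide by click reaction, run on SDS-PAGE and scanned for fluorescence, with Coomassie staining for total tubulin.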

A short description of data set [2]: Aqueous solubility in pH 6.8 by HPLC analysis. It is filed as physicochemical. The note with it: buffer. In a few lines:
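Compound added from DMSO solution to aqueous buffer at pH 6.8 and incubated. Precipitate removed by filtration. Dissolved compound in the filtrate quantified by plate reader or HPLC.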

Data set [3] is described as follows: Permeability of compound in pH 7.4 in PRISMA HT buffer at 10 umol/L incubated for 3 hrs by LC/MS/MS based PAMPA assay. In kind it is ADME. The note with it: read-out: permeability. In a few lines:
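PAMPA: donor wells held PRISMA HT buffer (pH 7.4) with 10 µmol/L compound, and the acceptor filter was coated with GIT-0 lipid over sink buffer. Incubated 3 h at room temperature, then compound in donor and acceptor wells measured by LC/MS/MS.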
(In general: In PAMPA a lipid-coated filter parts donor from acceptor wells.)

The species named for a further data set is Homo sapiens. The data set is described as §1. It is filed as functional. In a few lines: as §2
Another data set deals with HepG2. As to the kind of experiment: Cytotoxicity against human HepG2 cells assessed as reduction in cell viability after 24 hrs by Cell Titer Glo assay. The conditions noted are these: HepG2, 24 h. It is filed as cell-based. In a few lines:
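HepG2 cells in DMEM high glucose with 10% FBS were seeded at 5000 cells/well and grown ~24 h. Compounds were then added for 24 h at 37 °C/5% CO2, and viability read by CellTiter-Glo luminescence. Controls were DMSO wells and medium-only wells. IC50 was taken from a sigmoidal fit of % inhibition.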

For the compound `Cc1ccc(-c2cnc3[nH]c(CCc4ccc(F)cc4)nc3c2)s1`, the EC150 in data set [1] was determined as 6.3 µM.

As to `Fc1ccc(CCc2nc3cc(-c4cccs4)ccc3[nH]2)cc1`, the EC150 in data set [1] is >10 µM.

For the compound `CNC(=O)c1ccsc1-c1cnc2[nH]c(COc3ccccc3)nc2c1`, the EC150 in data set [1] was >10 µM.

In the case of `c1ccc(Cc2nc3cc(-c4ccco4)cnc3[nH]2)cc1`, in data set [1], the EC150 was >10 µM.

`Clc1ccccc1CCc1nc2cc(-c3ccco3)cnc2[nH]1`: the EC150 in data set [1] is >10 µM.

As to `Fc1ccc(CCc2nc3cc(-c4ccccc4)cnc3[nH]2)cc1`, in data set [1], the EC150 came out at 1.3 µM.

Regarding `CC[C@]1(O)C[C@@H]2CN(CCc3c([nH]c4ccccc34)[C@@](C(=O)OC)(c3cc4c(cc3OC)N(C)[C@H]3[C@@](O)(C(=O)OC)[C@H](OC(C)=O)[C@]5(CC)C=CCN6CC[C@]43[C@@H]65)C2)C1` [VINBLASTINE], the EC150 in data set [1] was 0.074 µM. In the data set filed under Sus scrofa, the inhibition result was “inactive”.

For the compound `CC(C)c1ccsc1-c1cnc2[nH]c(COc3ccccc3)nc2c1`, the EC150 in data set [1] was determined as 0.012 µM.

`Fc1ccc(CCc2nc3cc(-c4ccco4)cnc3[nH]2)cc1`: in data set [1], the EC150 is 1 µM.

Take `N#Cc1ccc(CCc2nc3cc(-c4ccco4)cnc3[nH]2)cc1`: in data set [1], the EC150 is >10 µM.

Turning to `Cc1ccsc1-c1cnc2[nH]c(CCc3ccc(F)cc3)nc2c1`, in data set [1], the EC150 came out at 0.11 µM.

As to `Fc1ccc(OCc2nc3cc(-c4cccs4)cnc3[nH]2)cc1`, the EC150 in data set [1] amounted to 0.067 µM.

Take `Cc1csc(-c2cnc3[nH]c(CCc4ccc(F)cc4)nc3c2)c1`: the EC150 in data set [1] is 1.9 µM.

As for `C#CCCC1(CCNC(=O)c2csc(-c3cnc4[nH]c(COc5ccccc5)nc4c3)c2)N=N1`, the EC150 in data set [1] came out at 0.37 µM.

Take `COCCOCCNC(=O)c1csc(-c2cnc3[nH]c(COc4ccccc4)nc3c2)c1`: the EC150 in data set [1] is 0.4 µM.

The term solubility denotes how much of the substance goes into solution per volume. Broadly, the IC50 is the point on the concentration scale where inhibition reaches its midpoint. In turn, `c1ccc(CCc2nc3cc(-c4ccco4)cnc3[nH]2)cc1` came in with a solubility in data set [2] of 6.4 µg/mL (≈ 22.1 µM). The Papp at 3 h, 10 µM in data set [3] turned out to be 33.2 ×10⁻⁶ cm/s. The Activity entry in the data set listed under Homo sapiens is “Dose-dependent effect”. Besides, the EC150 in data set [1] stood at 5.9 µM. Also, the IC50 in the data set on HepG2 was > 100 µM.

On to `Clc1cccc(CCc2nc3cc(-c4ccco4)cnc3[nH]2)c1`, for which the EC150 in data set [1] was >10 µM.

On to `Cc1ccc(CCc2nc3cc(-c4ccco4)cnc3[nH]2)cc1`, for which the EC150 in data set [1] is >10 µM.

As for `COc1ccc(CCc2nc3cc(-c4ccco4)cnc3[nH]2)cc1`, in data set [1], the EC150 is >10 µM.

`c1ccc(OCc2nc3cc(-c4cccs4)cnc3[nH]2)cc1`: the EC150 in data set [1] is 0.039 µM. Also, the inhibition entry in the data set filed under Sus scrofa is “Active”.

Consider `Fc1ccc(CCc2nc3ncc(-c4cccs4)cc3o2)cc1`, for which the EC150 in data set [1] is >10 µM.

In the case of `Fc1ccc(CCc2nc3cc(-c4cccs4)cnc3o2)cc1`, in data set [1], the EC150 was >10 µM.

`CNC(=O)c1csc(-c2cnc3[nH]c(COc4ccccc4)nc3c2)c1`: the EC150 in data set [1] stood at 0.11 µM.

Take `COC(=O)Nc1nc2cc(C(=O)c3cccs3)ccc2[nH]1` [NOCODAZOLE]: in data set [1], the EC150 was 1 µM. For the same compound, in the data set listed under Sus scrofa, the inhibition entry is “Active”.

With `c1ccc(-c2nc3cc(-c4ccco4)cnc3[nH]2)cc1`, the EC150 in data set [1] was >10 µM.

As to `Cc1c(-c2cccs2)cnc2[nH]c(CCc3ccc(F)cc3)nc12`, the EC150 in data set [1] turned out to be 0.37 µM.

For the compound `CC(=O)O[C@H]1C(=O)[C@@]2(C)[C@H]([C@H](OC(=O)c3ccccc3)[C@]3(O)C[C@H](OC(=O)[C@H](O)[C@@H](NC(=O)c4ccccc4)c4ccccc4)C(C)=C1C3(C)C)[C@]1(OC(C)=O)CO[C@@H]1C[C@@H]2O`, the inhibition entry in the data set listed under Sus scrofa is “inactive”.

As to `Fc1ccc(CCc2nc3cc(-c4cccs4)cnc3[nH]2)cc1`, the EC150 in data set [1] amounted to 0.15 µM.

Regarding `COc1cc2c(c(OC)c1OC)-c1ccc(OC)c(=O)cc1[C@@H](NC(C)=O)CC2`, in the data set filed under Sus scrofa, the inhibition result was “Active”.

Turning to `Cc1nc2[nH]c(CCc3ccc(F)cc3)nc2cc1-c1cccs1`, in data set [1], the EC150 is >10 µM.

`FC(F)(F)c1ccc(CCc2nc3cc(-c4ccco4)cnc3[nH]2)cc1`: the EC150 in data set [1] is >10 µM.

`Clc1ccc(CCc2nc3cc(-c4ccco4)cnc3[nH]2)cc1`: the EC150 in data set [1] is 4.3 µM.
